The test concerns kynurenine and tryptophan in the plasma. Put plainly: phase I trial: plasma kynurenine and tryptophan. In kind it is in vivo, human. Put shortly:
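In this open-label dose-escalation study, patients received the test compound orally twice daily (100–800 mg, three per cohort, 28-day cycles). Plasma was collected on cycle 1 day 1 and day 15 (predose and 1, 2, 4 and 6 h postdose), day 8 (predose), and cycle 2 day 1 (predose and 2 h). Kynurenine and tryptophan were quantified by LC-MS/MS, ratios were calculated, and values were normalized to baseline.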

Take `NS(=O)(=O)[C@H]1CC[C@](F)(CC[C@H]2c3ccccc3-c3cncn32)CC1` [M4112]: the “plasma kynurenine:tryptophan ratio” value (cycle 1 day 1, after 6 hours) was “decrease”. For the setting “day 1 of cycle 1, up to 6 hours after the first dose, all dose levels”, the “decrease in plasma kynurenine levels” value is on record as 12%–35. In addition, where the note is “day 1 of cycle 1, 200 mg two times per day and above”, the plasma tryptophan levels result is given as “increased”. The plasma kynurenine levels entry (day 15 of cycle 1) was “returned to at least baseline levels”.

The record behind these values is publication PMC7449315 (Journal for Immunotherapy of Cancer, 2020).
